# Test results: ChEMBL document CHEMBL1126015, “Heteroatom analogues of bemoradan: chemistry and cardiotonic activity of 1,4-benzothiazinylpyridazinones” (J Med Chem, 1992)
# How the values were obtained:
# Canis familiaris [1] = test: Increase in cardiac force in dog at 75 ug/kg intravenous dose; assay type: functional, Canis lupus familiaris
# Canis familiaris [2] = species on record: Canis familiaris; test: 50% increase in cardiac force in dog by id dose; assay type: functional; conditions: Canis lupus familiaris, Heart
# Outline: (§1)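 Anesthetized dogs; the value is the dose, given iv or intraduodenally, that raises cardiac force by 50%.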
# Canis familiaris [3] = test: 50% increase in cardiac force in dog by intravenous dose; assay type: functional; conditions: Canis lupus familiaris, Heart; outline: as §1
Structure (SMILES),Change (Canis familiaris [1]) [%],ED50 (Canis familiaris [2]) [mg/kg],ED50 (Canis familiaris [3]) [µg/kg]
CN1C(=O)CS(=O)(=O)c2cc(C3=NNC(=O)CC3)ccc21,20,–,–
CC1CC(=O)NN=C1c1ccc2c(c1)OCC(=O)N2 (stereo unspecified) [BEMORADAN],–,0.01,5.4
CN1C(=O)CSc2cc(C3=NNC(=O)CC3)ccc21,38,–,–
CN1C(=O)C[S+]([O-])c2cc(C3=NNC(=O)CC3)ccc21 (stereo unspecified),-3,–,–
O=C1CCC(c2ccc3c(c2)SCC(=O)N3)=NN1,62,–,–
